ERAP1 inh: human ERAP1 aminopeptidase inhibitors, primary screen, biochemical, single point, plate reader | recombinant ERAP1, Leu-AMC fluorescence, 60 min | AID 652197, 2013 | Endoplasmic reticulum aminopeptidase 1 (Homo sapiens), Q9NZ08 | 340,000 compounds, 0.15% hits | inhibition, % at 10.7 µM;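 active = mean replicate inhibition of at least 30%, or all replicates individually reaching that 30% level; inactive = mean below 30% and not every replicate reaching it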;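 also: 0% = neutral control wells and 100% = L-leucinethiol positive control wells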
Target sequence (Q9NZ08 whole entry, looked up): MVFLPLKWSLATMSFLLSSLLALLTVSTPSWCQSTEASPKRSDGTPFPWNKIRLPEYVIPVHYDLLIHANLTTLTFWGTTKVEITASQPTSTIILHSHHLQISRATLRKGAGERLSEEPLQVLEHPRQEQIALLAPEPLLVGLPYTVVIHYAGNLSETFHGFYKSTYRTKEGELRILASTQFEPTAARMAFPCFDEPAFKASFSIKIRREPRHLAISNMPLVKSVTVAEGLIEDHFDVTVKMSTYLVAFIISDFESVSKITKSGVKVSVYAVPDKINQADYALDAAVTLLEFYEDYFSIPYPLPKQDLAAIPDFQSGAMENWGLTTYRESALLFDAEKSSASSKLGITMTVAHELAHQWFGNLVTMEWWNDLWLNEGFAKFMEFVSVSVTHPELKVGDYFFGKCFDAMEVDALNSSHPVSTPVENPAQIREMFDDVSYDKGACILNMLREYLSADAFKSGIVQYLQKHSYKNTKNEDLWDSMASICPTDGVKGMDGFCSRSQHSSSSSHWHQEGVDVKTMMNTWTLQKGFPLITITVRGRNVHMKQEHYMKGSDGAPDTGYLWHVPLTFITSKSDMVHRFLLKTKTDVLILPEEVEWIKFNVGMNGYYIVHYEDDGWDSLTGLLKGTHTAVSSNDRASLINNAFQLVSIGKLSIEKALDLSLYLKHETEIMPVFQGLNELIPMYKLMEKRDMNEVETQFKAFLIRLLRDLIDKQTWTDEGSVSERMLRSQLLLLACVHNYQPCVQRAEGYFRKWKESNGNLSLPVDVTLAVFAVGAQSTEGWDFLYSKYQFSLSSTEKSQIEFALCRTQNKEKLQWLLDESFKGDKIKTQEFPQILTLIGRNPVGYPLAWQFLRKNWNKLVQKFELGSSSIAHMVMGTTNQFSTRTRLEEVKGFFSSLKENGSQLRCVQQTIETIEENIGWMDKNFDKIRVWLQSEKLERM
Cneo AK release: Cryptococcus neoformans cell lysis inducers, primary screen, AK release luminescence, single concentration. 360,000 compounds, 0.2% hits. lysis activity, % at 15 µM. C. neoformans lysis, adenylate kinase release luminescence, 4 h; normalised: neutral wells 0, clomiphene wells 100. AID 651654, 2012;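 active = mean lysis activity across replicates of at least 80%, whatever share of replicates individually reach that level; inactive = mean lysis activity below 80%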
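Assay system: Cryptococcus neoformans yeast cells / Dosing: single-point compound dose / Timing: 4 h at 37 °C static, read 1 h later / Measured by: luminescence of released adenylate kinase using an AK detection reagent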
esBAF inh: Bmi1 luciferase reporter increase in mESCs, primary screen, esBAF inhibitor project, mouse ES cells, Bmi1 luciferase knock-in, single point; reporter increase, % at 12.5 µM; 24 h; 100% = twice the neutral-well signal; 350,000 compounds, 2% hits; in the data active = activation above about 40%; inconclusive = no clear call, values can overlap the other calls;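 also: 0% = median of the plate's neutral control wells and 100% = double that signal; a rise in the Bmi1 reporter signal indicates esBAF inhibition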
MITF TRPM1 HTS: activators of MITF-driven TRPM1 promoter reporter, primary screen, cell-based, SK-MEL-5, luciferase, single point | SK-MEL-5 TRPM1-promoter luciferase, 24 h; % of positive control, neutral wells = 0 | activation, % at 12.5 µM | 300,000 compounds, 0.75% hits;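 active = mean activation of at least 80% with every replicate also reaching 80%; inconclusive = mean reaches 80% but some replicate falls short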;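 also: 0% = neutral control wells and 100% = parthenolide positive control wells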
Wnt act: Wnt/beta-catenin pathway activators, primary screen, cell-based, plate reader, single point; Wnt/beta-catenin reporter cell assay, activator; activation, % at 9.35 µM; 300,000 compounds, 1.2% hits; in the data active = activation above about 30%, passing the limit was not always enough; inconclusive = no clear call, values can overlap the other calls;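 also: 0% = neutral control wells and 100% = positive control wells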
HIV Env fusion: inhibitors of HIV-1 Env-driven cell-cell fusion, primary screen, HeLa-JRFL effector, CEM21 target cells, luciferase; inhibition, % at 12.3 µM; 360,000 compounds, 1.1% hits;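 active = mean replicate inhibition score of at least 50 and every replicate individually at or above 50; inconclusive = only one of the two criteria met; inactive = mean below 50 and not all replicates reaching 50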;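 also: 0% = plate neutral controls and 100% = maraviroc near 300 nM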
Ring1 derepress: Ring1 mRNA increase in mouse ESCs, confirmation, esBAF inhibitor project, cell-based, mouse ESC, RT-qPCR, cherry-pick; shares compounds with esBAF inh; mouse ESC E14, Ring1 mRNA RT-qPCR fold change; fold change at 33 µM; 550 tested, under 10 active; AID 743176, 2013;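 active = Ring1 gene expression raised more than 2-fold over untreated cells in both replicates at either tested dose; inconclusive = only one replicate above 2-fold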;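 also: Ring1 transcript normalised to actin housekeeping signal by TaqMan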
esBAF Fgf4 qPCR: Fgf4 mRNA decrease in mouse ESCs, confirmation, esBAF inhibitor project, cell-based, mouse ESC, RT-qPCR, cherry-pick; shares compounds with esBAF inh; mouse ESC E14, Fgf4 mRNA qPCR fold change; hits give low values; Fgf4 expression fold change at 33 µM; 550 compounds, 4% hits;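 active = Fgf4 expression under 0.8 fold of control in both repeat measurements at one or both tested doses; inconclusive = under 0.8 fold in just a single repeat measurement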;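 also: Fgf4 transcript normalised to actin in duplex TaqMan qPCR; cells exposed to compound for 24 h before lysis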
esBAF Bmi1 qPCR: esBAF inhibition via Bmi1 de-repression, confirmation, cell-based, RT-qPCR, mouse ESC, single point, cherry-pick | shares compounds with esBAF inh | mouse ESE14 ES cells, Bmi1 mRNA qPCR fold; hits give high values | fold change at 33 µM | 550 tested, under 10 active;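 active = Bmi1 expression fold change above 6 at either tested concentration, seen in replicate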;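 also: higher fold means more Bmi1 de-repression and stronger esBAF inhibition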
A549 tox SP: A549 cell cytotoxicity, cytotoxicity control, plate reader, single point, cherry-pick. shares compounds with esBAF inh. cell viability change % (negative = cytotoxic), % at 25 µM, hits read low. 550 tested, under 10 active; call rule not given here
HepG2 cytotox SP: HepG2 cell cytotoxicity, cytotoxicity control, plate reader, single point, cherry-pick; shares compounds with esBAF inh; hits give low values; activity change, negative = inhibition, % at 25 µM; 550 compounds, 4% hits; AID 743189, 2013; in the data active = activity change below about -50%
HEK293 cytotox SP: HEK293 cell cytotoxicity, cytotoxicity control, plate reader, single point, cherry-pick | shares compounds with esBAF inh | activity change, negative = inhibition, % at 25 µM, hits read low | 550 compounds, 3% hits; in the data active = activity change below about -38%, passing the limit was not always enough
* = called active by the depositor; ? = inconclusive; . = no result given; [ ] = another dose, or the depositor's remark. Rows were chosen to be rich in hits. Some 3.5% of all compounds tested hit in one or more screens of this group.

SMILES | ERAP1 inh | Cneo AK release | esBAF inh | MITF TRPM1 HTS | Wnt act | HIV Env fusion | Ring1 derepress | esBAF Fgf4 qPCR | esBAF Bmi1 qPCR | A549 tox SP | HepG2 cytotox SP | HEK293 cytotox SP
COc1cccc(NC(=O)C(=O)NCC2CCCN2S(=O)(=O)c2cccs2)c1 (stereo unspecified) | 16.5 | -3.7 | 62.0* | . | -3.0 | -88.1 | 0.973 | 0.931 | 1.25 | -13.9 | -23.4 | -18.1
CC1(Cc2cc(Cl)ccc2C(F)(F)F)C(=O)Nc2cc(F)ccc21 (stereo unspecified) | . | -0.7 | -7.5 | . | . | . | . | . | . | . | . | .
COc1cccc(-c2nc(-c3ccc(NC(=O)c4cccs4)cc3)no2)c1 | . | -1.9 | 62.0* | 52.1 | . | . | 1.1 | 0.861 | 1.5 | -15.0 | -6.2 | -18.3
Cc1cc(=O)oc2cc(NC(=O)c3cccc(F)c3)ccc12 | 1.1 | 0.3 | 68.3* | 51.5 | 20.5 | -53.6 | 1.21 | 0.919 | 0.948 | -8.2 | -13.1 | -0.1
CC(=O)c1cccc(NC(=S)NC(=O)c2ccccc2)c1 | . | . | . | ? | . | -106.2 | . | . | . | . | . | .
O=C1c2ccccc2C2N1CCCN2C(=O)c1sc2ccccc2c1Cl (stereo unspecified) | 2.9 | -5.1 | 64.4* | . | -1.5 | 2.9 | 0.998 | 0.946 | 1.79 | 14.9 | -7.4 | -24.9
O=C(c1ccccc1)c1ccc2ccccc2c1 | 0.0 | 0.6 | 74.7* | 60.7 | 4.6 | . | 1.09 | 0.848 | 1.59 | -5.0 | -2.2 | -11.1
Cc1cc2c(OCC(O)CNC(C)(C)C)cccc2[nH]1 (stereo unspecified) | . | 7.6 | 5.1 | . | -7.7 | . | . | . | . | . | . | .
CC(=O)Nc1ccc(CNc2nc3cc(-c4ccsc4)sc3c(=O)n2C)cc1 | 3.2 | -0.2 | 78.4* | . | . | 45.3 | 1.58 | 1.09 | 1.68 | 7.4 | -13.8 | -9.9
O=C(Cc1ccccc1)Nc1ccc2c(c1)OC1(CCCC1)O2 | 2.4 | -3.6 | 74.5* | 109.9* | 47.7* | . | 1.17 | 0.858 | 1.62 | -8.7 | -30.6 | -13.4
CS(=O)(=O)N1CCN(c2nc3ccccc3s2)CC1 | 0.4 | -0.7 | 65.2* | 67.3 | . | . | 1.12 | 1.11 | 1.1 | -11.2 | -16.4 | -6.6
C/C=C/c1ccc([C@H]2[C@@H](CN(C)C(=O)C3CC3)N(C(=O)CC)[C@H]2CO)cc1 | . | -0.9 | 0.4 | . | . | . | . | . | . | . | . | .
COc1ccc(CC(N)c2csc(NC(=O)Nc3cccc(C(F)(F)F)c3)n2)cc1 (stereo unspecified) | -2.8 | -0.3 | -2.4 | . | -3.4 | ? | . | . | . | . | . | .
Nc1nc(-c2cccc(F)c2)cs1 | 4.4 | -1.6 | 57.5* | 47.1 | ? | -20.8 | 1.17 | ? | 1.64 | 0.1 | -4.0 | 6.2
c1ccc(C2Nc3ccccc3Oc3ccccc32)cc1 (stereo unspecified) | . | -2.7 | -8.2 | 2.0 | . | -39.8 | . | . | . | . | . | .
O=C(Cc1c[nH]c2ccccc12)Nc1nccs1 | . | -4.6 | 12.8 | -4.9 | -1.4 | . | . | . | . | . | . | .

High-throughput results as filed in PubChem.
